The term Kd denotes the concentration at which binding is half-saturated. What is called GI50 is the concentration at which growth is held to half of that of the control. The term Cmax denotes the peak of the concentration-time curve. One may read the Tmax as the time from dosing to the highest level. In general, AUC refers to concentration integrated over time. A higher AUC goes with high exposure.

For data set [1], the target named is RAC-alpha serine/threonine-protein kinase (Homo sapiens, UniProt P31749). Kind of data set: Binding affinity to DNA-tagged AKT1 (unknown origin) assessed as dissociation constant by q-PCR based competitive binding assay. In short, it runs like this:
(§1)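 KINOMEscan competition binding: DNA-tagged kinase competes between test compound and an immobilized active-site ligand, with bound kinase read by qPCR of the tag. Kd fitted from an 11-point threefold dilution series (top 30 μM) plus three DMSO control points, run in duplicate.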

In data set [2] the target is RAC-gamma serine/threonine-protein kinase (Homo sapiens, UniProt Q9Y243). Kind of data set: Binding affinity to DNA-tagged AKT3 (unknown origin) assessed as dissociation constant by q-PCR based competitive binding assay. In short, it runs like this: as §1
RAC-gamma serine/threonine-protein kinase, sequence (Q9Y243 whole entry): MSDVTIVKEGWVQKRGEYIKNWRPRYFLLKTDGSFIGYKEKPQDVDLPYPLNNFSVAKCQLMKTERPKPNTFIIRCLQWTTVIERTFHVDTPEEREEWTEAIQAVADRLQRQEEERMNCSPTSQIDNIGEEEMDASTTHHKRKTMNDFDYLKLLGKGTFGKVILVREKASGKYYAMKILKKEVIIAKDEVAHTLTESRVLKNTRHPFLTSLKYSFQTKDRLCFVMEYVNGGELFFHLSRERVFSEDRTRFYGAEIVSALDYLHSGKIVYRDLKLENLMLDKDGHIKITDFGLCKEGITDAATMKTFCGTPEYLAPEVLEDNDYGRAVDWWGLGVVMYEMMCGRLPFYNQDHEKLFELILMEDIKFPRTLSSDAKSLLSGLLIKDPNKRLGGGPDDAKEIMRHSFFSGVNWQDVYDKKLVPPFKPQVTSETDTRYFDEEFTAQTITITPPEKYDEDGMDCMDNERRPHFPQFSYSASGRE
The nature of data set [3]: Protac activity at CRBN/AKT in human BT-474 cells assessed as reduction in AKT protein level at 1 to 10 uM measured after 24 hrs by Western blot analysis. Particulars: dose 1-10 µM. A general note: In western blotting, separated proteins are transferred to a membrane and probed.
Data set [4] can be described thus: Protac activity at CRBN/AKT in human BT-474 cells assessed as inhibition of downstream signalling by measuring reduction in PRAS40 phosphorylation at T246 residue at 1 to 10 uM measured after 24 hrs Western blot analysis. Particulars: dose 1-10 µM.
A further data set concerns BT-474. Kind of data set: Inhibition of colony formation in human BT-474 cells at 0.1 to 10 uM incubated for 14 days by replacing culture medium for every 2 days by crystal violet staining based assay. It counts as functional, cell-based. Particulars: dose 0.1-10 µM, time 14.0 day. In a few lines: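 BT474 cells cultured 14 days with compound. Medium plus compound was replaced every 2 days. Viable cells were then stained with 0.5% crystal violet.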

The next data set concerns PC-3. The experiment in a line: Antiproliferative activity against human PC-3 cells assessed as inhibition of cell growth measured after 5 days by IncuCyte zoom live cell analysis. It is filed as functional. Particulars: PC-3, 120 h, time 5 day. In short, it runs like this: (§2)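 Cells grown in DMEM with 10% FBS at 37 °C, 5% CO₂. Seeded at 1–3 × 10³ cells/well in triplicate with serial compound dilutions for 5 days. Growth was taken as confluence from IncuCyte phase-contrast images of live cells. Three independent experiments.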

Another data set relates to MDA-MB-468. Kind of data set: Antiproliferative activity against human MDA-MB-468 cells assessed as cell growth by measured after 5 days by IncuCyte zoom live cell analysis. Particulars: MDA-MB-468, 120 h, time 5 day. It counts as functional. In short, it runs like this:
as §2

The nature of data set [5]: Cmax in Swiss albino mouse at 75 mg/kg, ip administered as single dose measured upto 12 hrs by LC-MS/MS analysis. The conditions noted are these: in vivo. It counts as ADME, organism-based. On the set-up: route intraperitoneal, dose 75 mg/kg, time <=12. In a few lines:
(§3)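 Male Swiss Albino mice, single IP dose of HCl salt in 5% DMA/5% Solutol HS-15/90% normal saline. Plasma (~60 μL) drawn from three mice per time point at 0.5, 1, 2, 4, 8 and 12 h. Samples were held below −70 °C and quantified by LC–MS/MS (LLOQ 10.18 ng/mL). Parameters come from non-compartmental analysis of mean concentrations.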

Data set [6] can be described thus: Tmax in Swiss albino mouse at 75 mg/kg, ip administered as single dose measured upto 12 hrs by LC-MS/MS analysis. Particulars: in vivo. It counts as ADME, organism-based. In short, it runs like this: as §3
Data set [7] can be described thus: Drug exposure in Swiss albino mouse plasma at 75 mg/kg, ip administered as single dose measured upto 12 hrs by LC-MS/MS analysis. It is filed as ADME, organism-based. The conditions noted are these: in vivo. In a few lines: as §3
The nature of data set [8]: AUC in Swiss albino mouse at 75 mg/kg, ip administered as single dose measured upto 12 hrs post injection by LC-MS/MS analysis. It is filed as ADME, organism-based. Further details: route intraperitoneal, dose 75 mg/kg, time <=12. The conditions noted are these: in vivo. In a few lines: as §3
Data set [9] in a line: Toxicity in immunocompromised NU/J mouse xenografted with human PC-3 cells assessed as body weight loss at 75 mg/kg, ip administered once daily for 22 days. The conditions noted are these: in vivo, 528 h, time 22 day. It counts as organism-based. In a few lines: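 Male NU/J nude mice, 6 weeks old, engrafted with PC-3 cells. Randomized at ~100 mm³ tumors to vehicle (n = 6) or 75 mg/kg IP once daily (n = 7) for 22 days. Body weight compared at study start and end. Unblinded.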

Structures are written as SMILES. Calls of active or inactive are those of the source. The rule behind the calls is not given here.

RAC-alpha serine/threonine-protein kinase, sequence (P31749 whole entry): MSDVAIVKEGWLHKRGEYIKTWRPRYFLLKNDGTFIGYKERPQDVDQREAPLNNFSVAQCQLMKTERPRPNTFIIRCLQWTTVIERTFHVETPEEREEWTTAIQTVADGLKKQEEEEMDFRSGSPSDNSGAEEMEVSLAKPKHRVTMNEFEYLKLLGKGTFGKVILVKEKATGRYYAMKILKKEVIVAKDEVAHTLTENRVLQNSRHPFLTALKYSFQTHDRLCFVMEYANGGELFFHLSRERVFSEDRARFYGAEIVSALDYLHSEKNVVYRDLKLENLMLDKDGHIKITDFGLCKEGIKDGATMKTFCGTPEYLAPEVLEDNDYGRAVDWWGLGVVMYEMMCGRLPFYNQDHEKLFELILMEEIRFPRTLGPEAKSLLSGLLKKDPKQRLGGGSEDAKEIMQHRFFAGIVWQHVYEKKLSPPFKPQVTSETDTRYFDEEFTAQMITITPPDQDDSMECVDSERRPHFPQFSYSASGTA

For `Cc1ncsc1-c1ccc(CNC(=O)[C@@H]2C[C@@H](OCc3ccccc3)CN2C(=O)[C@@H](NC(=O)CCCCCCCCCCC(=O)N2CCN(CC[C@H](NC(=O)C3(N)CCN(c4ncnc5[nH]ccc45)CC3)c3ccc(Cl)cc3)CC2)C(C)(C)C)cc1`, the results for the Kd in data set [1] and in data set [2] were 0.15 µM and 2.9 µM, respectively.

On to `NC1(C(=O)N[C@@H](CCN2CCN(C(=O)CCCCCNc3cccc4c3C(=O)N(C3CCC(=O)NC3=O)C4=O)CC2)c2ccc(Cl)cc2)CCN(c2ncnc3[nH]ccc23)CC1` (stereo partly specified), for which the result in data set [3] was Active. For the same molecule, in [4], the inhibition entry was “Active”.

Turning to `CN1C(=O)CCC(N2C(=O)c3cccc(NCCOCCOCCOCCOCCOCCC(=O)N4CCN(CC[C@H](NC(=O)C5(N)CCN(c6ncnc7[nH]ccc67)CC5)c5ccc(Cl)cc5)CC4)c3C2=O)C1=O` (stereo partly specified), the dissociation constant Kd in data set [1] stood at 0.0055 µM; in data set [2] it was 0.023 µM.

On to `NC1(C(=O)N[C@@H](CCN2CCN(C(=O)CCCNc3cccc4c3C(=O)N(C3CCC(=O)NC3=O)C4=O)CC2)c2ccc(Cl)cc2)CCN(c2ncnc3[nH]ccc23)CC1` (stereo partly specified), for which the outcome in data set [3] was Active. For the same molecule, the inhibition result in [4] was “Active”.

As to `Cc1ncsc1-c1ccc(CNC(=O)[C@@H]2C[C@@H](O)CN2C(=O)[C@@H](NC(=O)CCCCCCCCCCC(=O)N2CCN(CC[C@H](NC(=O)C3(N)CCN(c4ncnc5[nH]ccc45)CC3)c3ccc(Cl)cc3)CC2)C(C)(C)C)cc1`, the inhibition entry in the data set with BT-474 was “Active”. For the same molecule, the GI50 in the data set on PC-3 was 0.8 µM; with MDA-MB-468 it was 1 µM. Also, in [5], the highest concentration (Cmax) was 7 µM. For the same molecule, the Tmax in [6] is 2 h. Moreover, the Activity was 3.7 µM in [7] and “Non-Toxic” in data set [9]. In data set [8], this molecule came in with an exposure (AUC) of 63600 ng·h/mL.

The record behind these values is ChEMBL document CHEMBL5046272, “Discovery of Potent, Selective, and In Vivo Efficacious AKT Kinase Protein Degraders via Structure-Activity Relationship Studies” (J Med Chem, 2022).
